In general, IC50 refers to the point on the concentration scale where inhibition reaches its midpoint. High values mean a need for much substance, low ones inhibition by little substance.

The target in this assay is Acyl carrier protein,/NADH dehydrogenase [ubiquinone] flavoprotein 1, mitochondrial (Bos taurus, UniProt P25708+P52505). Put plainly: Inhibition of NADH oxidase activity. An outline of the steps:
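Beef-heart submitochondrial particles (sonicated frozen-thawed mitochondria), preactivated with 300 µM NADH, assayed at 22 °C in 50 mM potassium phosphate pH 7.4, 1 mM EDTA (0.28 nM complex I). Aerobic oxidation of 75 µM NADH with no added quinone, followed at 340 nm. Ethanolic compound added cumulatively, 5 min on ice per step, ethanol ≤2%. IC50 is the final concentration giving 50% inhibition.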

Chain of Acyl carrier protein,/NADH dehydrogenase [ubiquinone] flavoprotein 1, mitochondrial (P25708 21-464 limits assumed, other chains not shown): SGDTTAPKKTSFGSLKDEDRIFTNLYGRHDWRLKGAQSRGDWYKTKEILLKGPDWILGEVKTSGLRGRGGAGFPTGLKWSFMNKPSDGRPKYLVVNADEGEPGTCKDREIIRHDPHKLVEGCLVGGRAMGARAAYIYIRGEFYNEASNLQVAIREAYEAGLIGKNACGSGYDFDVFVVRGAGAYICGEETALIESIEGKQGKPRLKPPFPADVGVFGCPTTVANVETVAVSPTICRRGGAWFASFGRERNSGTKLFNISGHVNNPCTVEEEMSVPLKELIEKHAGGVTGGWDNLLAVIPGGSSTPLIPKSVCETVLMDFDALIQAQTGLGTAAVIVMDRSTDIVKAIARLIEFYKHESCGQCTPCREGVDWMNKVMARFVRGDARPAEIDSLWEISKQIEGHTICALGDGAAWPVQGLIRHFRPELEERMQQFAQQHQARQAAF

Take `CCCCCCCCCCC(N=O)[C@H]1CC[C@@H]([C@@H]2CC[C@H]([C@H](O)CCCCCCCCCCC(CC3=C[C@H](C)OC3=O)N=O)O2)O1` (some centres not stated) [3-{13-Hydroxy-2-hydroxyimino-13-[5'-(1-hydroxyimino-undecyl)-octahydro-[2,2']bifuranyl-5-yl]-tridecyl}-5-methyl-5H-furan-2-one(4,24-didehydroxy-4,24-dihydroxyliminorolliniastatin-1)]: inhibition was half-maximal at 0.34 nM (IC50).

`CCCCCCCCCC[C@H](O)[C@H]1CC[C@H]([C@H]2CC[C@H]([C@H](O)CCCCC(CCCCCCCC3=C[C@H](C)OC3=O)N=O)O2)O1` (some centres not stated) [10-oxime-guanacone] yielded an IC50 of 0.34 nM.
